{
  "source": "ChEMBL document CHEMBL2010649",
  "about": "“Metacridamides A and B, macrocycles from conidia of the entomopathogenic fungus Metarhizium acridum” (J Nat Prod, 2012)",
  "key": {"[1]": {"tested_on": "Aedes aegypti", "test": "Insecticidal activity against Aedes aegypti larvae at 100 ug/ml", "format": "functional, organism-based"}, "[2]": {"test": "Cytotoxicity against human HepG2/C3A cells after 72 hrs by XTT assay", "format": "functional, cell-based", "how_it_was_run": "(§1)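 Cell viability measured by XTT cell proliferation kit (XTT Cell Proliferation Kit II) on Caco-2, MCF-7 and HepG2/C3A lines; IC50 values derived.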"}, "[3]": {"tested_on": "Botrytis cinerea", "test": "Antimicrobial activity against Botrytis cinerea at 100 ug/disk measured every 24 hrs for 4 days by disk diffusion assay", "format": "functional, organism-based", "how_it_was_run": "(§2)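 Fungi grown on potato dextrose agar. Plates spread with 0.6 mL conidial suspension (ca. 1×10^6 conidia/mL H₂O) and dried 1 h. Sample applied in 10 μL MeOH to 7-mm paper disks, air-dried 1 h, placed on plates. Zones of inhibition read every 24 h for 4 days. Filipin 10 μg/disk positive control; MeOH 10 μL/disk negative control.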"}, "[4]": {"tested_on": "Escherichia coli", "test": "Antimicrobial activity against Escherichia coli at 100 ug/disk measured every 24 hrs for 4 days by disk diffusion assay", "format": "functional, organism-based", "how_it_was_run": "(§3)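 Bacteria grown on nutrient agar. Plates spread with 0.6 mL of a 24 h nutrient-broth culture and dried 1 h. Sample applied in 10 μL MeOH to 7-mm paper disks, air-dried 1 h, placed on plates. Zones of inhibition read every 24 h for 4 days. Tetracycline 10 μg/disk positive control; MeOH 10 μL/disk negative control.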"}, "[5]": {"tested_on": "Colletotrichum acutatum", "test": "Antimicrobial activity against Colletotrichum acutatum at 100 ug/disk measured every 24 hrs for 4 days by disk diffusion assay", "format": "functional, organism-based", "how_it_was_run": "as §2"}, "[6]": {"tested_on": "Beauveria bassiana", "test": "Antimicrobial activity against Beauveria bassiana ARSF 8354 at 100 ug/disk measured every 24 hrs for 4 days by disk diffusion assay", "format": "functional", "how_it_was_run": "as §2"}, "[7]": {"tested_on": "Caco-2", "test": "Cytotoxicity against human Caco2 cells after 72 hrs by XTT assay", "format": "functional, cell-based", "details": "Caco-2, 72 h", "how_it_was_run": "as §1"}, "[8]": {"tested_on": "Bacillus cereus", "test": "Antimicrobial activity against Bacillus cereus at 100 ug/disk measured every 24 hrs for 4 days by disk diffusion assay", "format": "functional, organism-based", "how_it_was_run": "as §3"}, "[9]": {"tested_on": "Drosophila melanogaster", "test": "Insecticidal activity against Drosophila melanogaster at 100 ug", "format": "functional, organism-based"}, "[10]": {"tested_on": "MCF7", "test": "Cytotoxicity against human MCF7 cells after 72 hrs by XTT assay", "format": "functional, cell-based", "details": "MCF7, 72 h", "how_it_was_run": "as §1"}, "[11]": {"tested_on": "MCF7", "test": "Cytotoxicity against human MCF7 cells at 100 uM after 72 hrs by XTT assay", "format": "functional, cell-based"}, "[12]": {"tested_on": "Caco-2", "test": "Cytotoxicity against human Caco2 cells at 100 uM after 72 hrs by XTT assay", "format": "functional, cell-based"}},
  "note": "Active and inactive are the calls of the source. The calls are words filed in the database; no cut-off is given here.",
  "data": [
    {"compound": "CC[C@H](C)C[C@H](C)[C@H]1OC(=O)[C@H](Cc2ccccc2)NC(=O)/C(C)=C/[C@H](C)[C@@H](O)/C(C)=C/[C@H](C)[C@H](OC(C)=O)/C(C)=C/[C@@H]1C", "note": "[METACRIDAMIDE A]", "values": [
      {"measurement": "Activity", "setting": "[1]", "result": "inactive"},
      {"measurement": "IC50", "setting": "[2]", "result": 10.8, "unit": "µM"},
      {"measurement": "inhibition zone (IZ)", "setting": "[3]", "result": "inactive"},
      {"measurement": "inhibition zone (IZ)", "setting": "[4]", "result": "inactive"},
      {"measurement": "inhibition zone (IZ)", "setting": "[5]", "result": "inactive"},
      {"measurement": "inhibition zone (IZ)", "setting": "[6]", "result": "inactive"},
      {"measurement": "IC50", "setting": "[7]", "result": 6.2, "unit": "µM"},
      {"measurement": "inhibition zone (IZ)", "setting": "[8]", "result": "inactive"},
      {"measurement": "Activity", "setting": "[9]", "result": "inactive"},
      {"measurement": "IC50", "setting": "[10]", "result": 11, "unit": "µM"}
    ]},
    {"compound": "CC[C@H](C)C[C@H](C)[C@H]1OC(=O)[C@H](Cc2ccccc2)NC(=O)/C(C)=C/[C@H](C)[C@@H](O)/C(C)=C/[C@H](C)[C@H](O)/C(C)=C\\[C@@H]1C", "note": "[METACRIDAMIDE B]", "values": [
      {"measurement": "IC50", "setting": "[2]", "result": 18.2, "unit": "µM"},
      {"measurement": "Activity", "setting": "[11]", "result": "inactive"},
      {"measurement": "Activity", "setting": "[12]", "result": "inactive"}
    ]}
  ]
}
